Measurements taken from ChEMBL document CHEMBL4513216, “Probing the Open Global Health Chemical Diversity Library for Multistage-Active Starting Points for Next-Generation Antimalarials” (ACS Infect Dis, 2020).

experiment: Toxicity liver stage against HepG2, at 10uM; format: cell-based; set-up: test concentration 10 uM, cell line HepG2-A16-CD81EGFP; conditions: human, HepG2-A16-CD81EGFP cells; read-out: INHIBITION
Outline: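 Uninfected HepG2-A16-CD81EGFP cells, 3 × 10^3 per well, 1536-well, plated on prespotted compound at 10 μM final, parasite-free screening media added to match infected plates; puromycin 10 μM positive, DMSO 0.5% negative; run in parallel with 48 h PbLuc assay at 37 °C, 5% CO2; viability by CellTiter-Glo luminescence, normalized to controls.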

Compound	cytotoxicity at 10 µM [%]
CS(=O)(=O)c1ccc(O[C@H]2COCCN(Cc3ccncc3)C2)cc1	-5.33
CNC(=O)C(C)(C)N1CCC[C@H]1C(=O)NC1CC1	4.82
CC(C)c1noc([C@@H]2C[C@H](NS(=O)(=O)Cc3ccccc3)CN2C)n1	-2.1
O=C(c1cccnc1SCc1ccccc1)N1CC[C@@H](O)C1	-2.04
Nc1cccnc1N1CCN(c2ccccc2)CC1	-2.95
CSCC[C@H](NC(=O)CCn1ccc2c(Cl)cccc21)C(=O)O	2.42
O=C(NC1CC1)c1cccc(Oc2ccc3nncn3n2)c1	-5.29
Cc1cc(Br)c2c(c1)C1(CC(=O)Nc3c1cnn3C(C)C)C(=O)N2 (configuration not stated)	-10.3
CC(=O)N1CCC2(CC1)CN(C(=O)c1ccc3c(c1)OCCO3)C2	9.15
CN1C(=O)CC[C@@H]2[C@H]1CCN2S(=O)(=O)c1cccs1	-1.54
CCNC(=O)N1CCC2(CC1)CCn1c(-c3ccccc3)cnc12	-8.19
O=C(CO)N1CC2(CCN(c3ccccc3)C2)C1	8.98
CCN1CC2(CCN(C(=O)N(C)C)CC2)COc2ccccc2S1(=O)=O	6.55
Cc1cccc(N2CC3(CCN(S(=O)(=O)c4ccccc4)C3)CC2=O)c1 (configuration not stated)	11
CN1CCN(C(=O)Cc2ccccn2)Cc2cccnc21	-7.01
O=C1CC(c2ccc(C(=O)O)cc2)c2ncn(-c3cccnc3)c2N1 (configuration not stated)	-1.64
CCCN1C(=O)CC(N2CCN(c3ccc(F)cc3)CC2)C1=O (configuration not stated)	-3.03
CN1CCN(c2nc(O)c3c(-c4ccccn4)ccnc3n2)CC1	-6.6
O=C(NCc1ccccc1)NCc1nc(-c2ccncc2)n[nH]1	0.449
CCc1nnc(Nc2cccc(C3CCCN(CC(C)(C)C)C3)n2)s1 (configuration not stated)	-33.9
COCC(=O)N1CCCCC1c1ccncn1 (configuration not stated)	-27.8
CN1CC(c2cc(O)nc(NCc3cccc(F)c3)n2)CC1=O (configuration not stated)	1.96
CC(NC(=O)N1CCS(=O)(=O)CC1)c1ccc(F)cc1Cl (configuration not stated)	-1.28

Compound	cytotoxicity at 10 µM [%]
CSc1ccsc1C(=O)NCCNC(=O)C1CC1	1.93
CCC(CC)c1cc(C(=O)N2CCN(C(C#N)C(C)C)CC2)on1 (configuration not stated)	1.87
CCCC(C)CS(=O)(=O)NCc1cccnc1N(C)C (configuration not stated)	2.96
CCc1ncc(CN(C)C2CCN(c3sccc3C#N)C2=O)s1 (configuration not stated)	-0.876
COc1ccc(C)cc1CN(C)CC(N)=O	-0.691
CN(C)c1nc(CNC(=O)NC2COc3ccccc32)cs1 (configuration not stated)	-3.38
CC(Cc1ccc(C(F)(F)F)cc1)C(=O)N1CCCS1(=O)=O (configuration not stated)	-1.01
CC(NC(=O)CCNC(=O)c1ccoc1)c1ccccc1 (configuration not stated)	5.66
CC(C)c1nccn1CCC(=O)NCC(C)(O)c1ccco1 (configuration not stated)	1.23
CCc1[nH]ncc1C(=O)N1CCN(c2nccc(OC)n2)CC1	0.296
CNS(=O)(=O)c1ccc(CNC(=O)C2CCCN(C)C2)cc1 (configuration not stated)	-10.5
Cc1cc(NC(=O)NCCOc2ccc(Cl)cn2)no1	9.08
Cn1cc(N2CCCC(Nc3ccc4c(c3)CCC(=O)N4)C2=O)cn1 (configuration not stated)	-1.56
O=C(c1ccc(-n2cccc2)c(F)c1)N1CCCN2CCCC2C1 (configuration not stated)	-2.45
CN(C)CCN1CCC(NC2CSCCc3ccccc32)CC1 (configuration not stated)	-8.77
CCC(C)(NCC(=O)OC)c1nc(C)cs1 (configuration not stated)	-3.94
O=C(Nc1cc(Cl)ccn1)c1nc(N2CCCC2)ncc1Cl	-9.26
N#Cc1cc(NC(=O)c2cscn2)ccc1N1CCC(O)CC1	6.59
O=C(NCc1ccccc1Cn1cncn1)N1CCCC1	-5
CCn1nc2c(cc1=O)CN(CC(=O)Nc1cc(C)no1)CC2	-5.22
COCCN1CCC(NC(=O)C(C)C)CC1	-2.45
O=S(=O)(c1ccc2c(c1)OCCO2)N1CCC(OCc2ccccn2)C1 (configuration not stated)	-1.18
CC(C)(C)C(=O)NCC(=O)NC1CC(c2cccc(Cl)c2)C1 (configuration not stated)	-1.72

Compound	cytotoxicity at 10 µM [%]
CCOCC1CCN(C(=O)Nc2ccc3c(c2)CCCN3C)C1 (configuration not stated)	10.1
CSc1ccc(NCc2csc(C)n2)cc1F	-6.54
CC(C(=O)N1CCc2ccccc21)N1CCc2cncnc2C1 (configuration not stated)	0.693
O=C(Nc1cc(C2CCOCC2)[nH]n1)c1ccc(Cl)cn1	0.78
COc1ccccc1CNC(=O)CNc1ccccc1C(C)=O	4.7
Cc1cccc(N(CCC#N)S(=O)(=O)CC2CCCCO2)c1 (configuration not stated)	6.48
CC(C1CC1)n1nccc1NC(=O)CN(C)C(=O)OC(C)(C)C (configuration not stated)	0.258
Cc1n[nH]cc1CNC(C(=O)N1CCOCC1)c1ccccc1 (configuration not stated)	7.57
Cc1cccc(C(C)(C)CNC(=O)CCSc2nnnn2C)c1	-1.09
Cc1ccc(N2CCCC(N3CCC(N(C)C)CC3)C2=O)cc1 (configuration not stated)	-5.16
Cc1cccc(NC(=O)CCNCc2c(C)nn(C)c2N(C)C)n1	7.82
CCOc1ccc(CN2C(=O)CC3(CCCC3)C2=O)nc1	-4.01
CCOCC(=O)N(C)c1ccc(F)c(Cl)c1	-3.99
CCc1nsc(N2CCc3sccc3C2)n1	1.56
COCCCNC(=O)C1(NC(=O)c2ccc3[nH]ncc3c2)CCCC1	-1.62
O=S1(=O)CCC(N(CCc2ccc3c(c2)CCO3)C2CC2)C1 (configuration not stated)	-0.532
O=C(NCCn1cccc1)c1c(O)cc(F)cc1F	-5.22
CCC(CC)c1cc(CNC(=O)N2CCCC(N(C)C)C2)on1 (configuration not stated)	1.47
CC(=O)N1CCN(Cc2nnc(C(C)(C)C)o2)CC1	-0.549
CCc1nc(C2CCCN2Cc2nc(C3CC3)no2)no1 (configuration not stated)	-21.4
Cc1nc(C)n(CC2CN(CCc3ccncc3)CCO2)n1 (configuration not stated)	-14.7
O=C(CC1CN(Cc2ccccc2)CCO1)Nc1ccccc1F (configuration not stated)	-2.05
Cc1ccc(C(=O)N2C[C@H](OCC3CCOCC3)[C@H]3OCCC[C@H]32)o1	-0.714

Compound	cytotoxicity at 10 µM [%]
Cc1cccc(OC2CCN(C(=O)CNC(=O)N(C)C)CC2)c1	-0.951
CO[C@H]1CNC[C@@H]1NC(=O)c1cc(C)nc2c(C)cc(C)cc12	4.12
Cc1nc(O)cc(CN2CC=C(c3cnn(C(C)(C)C)c3)CC2)n1	-7.17
CCc1nnsc1C(=O)NCCC1CN(C(C)C)CCO1 (configuration not stated)	-7.07
COc1nc2c(cc1C(=O)N1CCCCC1c1ccccn1)CCC2 (configuration not stated)	-12.5
CNc1nc(C)c(C(=O)N2CCCCC2CCc2ccc(O)cc2)s1 (configuration not stated)	0.126
CCCOC(=O)N1CCCn2nc(C(=O)Nc3ccccc3)cc2C1	7.23
COc1cccc(-c2n[nH]cc2C(=O)NC(C)c2n[nH]c(C)n2)c1 (configuration not stated)	-6.26
Cn1cc(CNCC2(O)CCCN(Cc3ccc(F)c(F)c3)C2=O)cn1 (configuration not stated)	-14.5
CCC(C(=O)N(C)Cc1cc(C2CC2)[nH]n1)n1cccn1 (configuration not stated)	-8.35
Cc1cncc(C(=O)N2CCC3(CC2)C(=O)Nc2ccccc23)c1	-137
COc1ccc(N2CCN(C(=O)CCn3nnnc3C)CC2(C)C)cc1	10.4
CCN(CCc1nc2cc(C)ccc2[nH]1)C(=O)[C@@H](N)CCSC	-9.28
Cc1cc(C)c2nc(CN(C)C(C)c3ccncn3)cc(O)c2c1 (configuration not stated)	4.11
O=C1CCC2(CCN(Cc3ncccn3)CC2)CN1CCCO	-8.11
COC1CCN(S(=O)(=O)NCC2COc3ccccc3C2)CC1 (configuration not stated)	-1.08
CCn1nc(C)c(CN(CCOC)C(=O)c2ccccc2N(C)C)c1C	-1.14
Cc1ccncc1C(=O)N1CCCC(C(=O)CCc2ccccc2)C1 (configuration not stated)	18
Cc1ccc(NC2CCN(C(=O)c3cnn(C(C)(C)C)c3)CC2)nn1	-0.939
CCS(=O)(=O)N1CCN(C(=O)c2cnc3[nH]nc(C)c3c2)CC1	-5.68
CC(C)(C)c1ncc(C(=O)NCCNS(C)(=O)=O)s1	-6.14
COc1ccc(NC(=O)C(C)n2cncn2)cn1 (configuration not stated)	-16.4
CC(C)CN(Cc1nc2c(cnn2C)c(=O)[nH]1)CC(C)C	-5.36

Compound	cytotoxicity at 10 µM [%]
Cc1csc(N2CCCN(C(=O)C3(C#N)CCCC3)CC2)n1	-1.01
CC(C)c1ncc2c(n1)CN(Cc1cccc(C(N)=O)c1)CC2	-9.17
COC(=O)c1ccc(N2CCN(C(=O)c3ccco3)C(C)C2)cc1 (configuration not stated)	-8.15
CCCc1noc(CCC(=O)N2CCCC2c2cccc(OC)c2)n1 (configuration not stated)	-9.71
c1ncn(CC2CCCN(Cc3nc(-c4ccoc4)no3)C2)n1 (configuration not stated)	-1.43
c1ccc2nc(N3CCOC(Cn4cccn4)C3)cnc2c1 (configuration not stated)	-9.86
Cc1cnn(CC(C)NCc2ccc(OCc3nccn3C)cc2)c1 (configuration not stated)	-10.7
CCc1n[nH]c(C2CN(C(=O)Cc3cccs3)CCO2)n1 (configuration not stated)	2.83
Cc1nn(C)c(C)c1C1CCCN1Cc1nc2ccccc2c(=O)[nH]1 (configuration not stated)	-15.9
CCN(Cc1nc2c(cnn2C)c(=O)[nH]1)c1cccc(F)c1	-0.746
CCOCC1CC2(CCN(C(=O)c3ccc4ccccc4n3)CC2)CO1 (configuration not stated)	3.79
Cc1noc(C)c1CN1CCn2cc(CN3CCCCC3)nc2C1	8.95
Cc1occc1C(=O)N1CCC2(CCN(Cc3cccs3)C2)CC1	-4.58
CCc1cnc(N2CC[C@H]3[C@H]2CC(=O)N3c2cccnc2)nc1	-9.62
O=C(NCC1CC1)[C@@H]1CC[C@@H]2[C@@H](CCN2Cc2ccco2)O1	4.62
O=C(CC1CC1)N1CC[C@@H]2[C@H](CC1)N(Cc1cccnc1)CCS2(=O)=O	5.96
c1cnc(N2CCN(C3CCC[C@@H]4CN(CC5CC5)C[C@H]34)CC2)nc1 (some centres not stated)	8.97
CN1CCN(Cc2cccnc2)C2(CCN(C3CCOCC3)C2)C1=O (configuration not stated)	-5.87
CC(C)NC1CC2(CCNCC2)c2cc(F)ccc21 (configuration not stated)	-9.05
COCCN1C(=O)[C@@H]2CC[C@H]1CN(c1ncccn1)C2	7.01
